Experimental data as given in ChEMBL document CHEMBL3112486, “Novel class of benzoic acid ester derivatives as potent PDE4 inhibitors for inhaled administration in the treatment of respiratory diseases” (J Med Chem, 2014).

Assays:
[1] = target: Phosphodiesterase 3 (Homo sapiens, UniProt Q14432+Q13370); assay: Inhibition of human platelet PDE3 at 10 uM
[2] = target: T1, Phosphodiesterase 4 (Homo sapiens, UniProt P27815+Q08499+Q07343+Q08493); assay: Inhibition of PDE4 isolated from human U937 cells assessed as […] by LANCE assay; format: cell-free; conditions: u-937
[3] = target: cGMP-specific 3',5'-cyclic phosphodiesterase PDE5 (Homo sapiens) (UniProt O76074); assay: Inhibition of human platelet PDE5 at 10 uM
[4] = target: cGMP-dependent 3',5'-cyclic phosphodiesterase (Homo sapiens, UniProt O00408); assay: Inhibition of human platelet PDE2 at 10 uM
[5] = system: Cavia porcellus; assay: Inhibition of ovalbumin-induced lung eosinophilia in Dunkin-Hartley guinea pig at 0.3 umol/kg administered intratracheally 2 hrs before ovalbumin challenge; format: functional; conditions: inhaled or nasal
Procedure, shortened: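 Sensitized guinea pigs challenged on day 20 after first sensitization with a 1 h aerosol of OVA (10 μg/mL in saline); sham group received saline aerosol. Compound given intratracheally as a dry powder formulation 2 h or 24 h before challenge. Read-out was airway/lung eosinophil influx.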

[6] = n-Octanol-buffer partition coefficient, log D of the compound at pH 7.4 by shake-flask method
[7] = target: T1, Phosphodiesterase 4; assay: Inhibition of PDE4 activity in human PBMC assessed as inhibition of LPS-induced TNFalpha release after 18 hrs by ELISA
Procedure, shortened: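 Human PBMCs plated at 10^5 cells/well in RPMI 1640 without phenol red plus 10% FBS, at 37 °C, 5% CO2. Compound added at 10^-15 to 10^-6 M (final DMSO 0.2%), with E. coli LPS at 3 ng/mL final, for 18 h. TNFα in supernatant measured by paired-antibody ELISA. IC50 from four-parameter logistic nonlinear regression, reported with 95% confidence intervals.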

Sequence of cGMP-dependent 3',5'-cyclic phosphodiesterase (O00408 whole entry): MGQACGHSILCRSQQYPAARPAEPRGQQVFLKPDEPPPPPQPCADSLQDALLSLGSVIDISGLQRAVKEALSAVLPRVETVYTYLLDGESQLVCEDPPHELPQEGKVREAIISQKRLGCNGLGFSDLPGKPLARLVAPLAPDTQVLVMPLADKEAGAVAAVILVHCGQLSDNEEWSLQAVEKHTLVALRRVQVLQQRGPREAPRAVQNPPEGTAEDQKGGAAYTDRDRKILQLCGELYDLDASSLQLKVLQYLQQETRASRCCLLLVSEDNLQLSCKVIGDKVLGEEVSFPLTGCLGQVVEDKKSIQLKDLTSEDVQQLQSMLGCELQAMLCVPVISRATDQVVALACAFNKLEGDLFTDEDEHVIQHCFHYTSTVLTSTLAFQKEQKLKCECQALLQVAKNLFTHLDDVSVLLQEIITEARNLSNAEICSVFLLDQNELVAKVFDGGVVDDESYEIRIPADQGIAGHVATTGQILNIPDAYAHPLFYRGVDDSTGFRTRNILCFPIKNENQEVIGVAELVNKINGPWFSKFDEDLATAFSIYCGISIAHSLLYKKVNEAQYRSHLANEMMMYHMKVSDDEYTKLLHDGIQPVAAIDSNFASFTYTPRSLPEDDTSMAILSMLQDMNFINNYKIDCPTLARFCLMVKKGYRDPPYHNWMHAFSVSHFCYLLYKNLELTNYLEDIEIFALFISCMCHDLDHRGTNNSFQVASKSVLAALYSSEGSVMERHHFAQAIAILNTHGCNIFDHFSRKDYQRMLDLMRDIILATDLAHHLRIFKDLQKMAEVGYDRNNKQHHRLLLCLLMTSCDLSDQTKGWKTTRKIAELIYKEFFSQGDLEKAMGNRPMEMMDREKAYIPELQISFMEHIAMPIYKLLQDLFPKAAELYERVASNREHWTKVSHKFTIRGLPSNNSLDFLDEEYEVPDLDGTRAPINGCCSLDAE

Structure (SMILES)	IC50 [2]	IC50 [7]	also measured
O=C(OC(Cc1c(Cl)cncc1Cl)c1ccc(OC(F)F)c(OCC2CC2)c1)c1ccc(OC(F)F)c(OCC2CC2)c1 (racemic)	3450 pM		inhibition [1]: 18%; inhibition [3]: 58%; inhibition [4]: 0%
C[C@@H]1C[C@H]2[C@@H]3C[C@H](F)C4=CC(=O)C=C[C@]4(C)[C@@]3(F)[C@@H](O)C[C@]2(C)[C@@]1(OC(=O)c1ccco1)C(=O)SCF [FLUTICASONE FUROATE]			inhibition in vivo at 0.3 µmol/kg [5]: 90%; logD [6]: 4.43
Cc1ccc(O)c(C(=O)N[C@H]2CC[C@@H](NC(=O)c3cc(F)cnc3Oc3ccc(F)c(F)c3)CC2)c1 [UK-500001]			logD [6]: 4.27
Cc1ccc(C(=O)O[C@@H](Cc2c(Cl)c[n+]([O-])cc2Cl)c2ccc(OC(F)F)c(OCC3CC3)c2)cc1NS(C)(=O)=O	30 pM	960 pM	
O=C(O[C@@H](Cc1c(Cl)c[n+]([O-])cc1Cl)c1ccc(OC(F)F)c(OCC2CC2)c1)c1ccc(Cl)cc1	160 pM	1850 pM	
COc1cc(C(=O)O[C@@H](Cc2c(Cl)c[n+]([O-])cc2Cl)c2ccc(OC(F)F)c(OCC3CC3)c2)ccc1NS(C)(=O)=O	60 pM	380 pM	
O=C(O[C@@H](Cc1c(Cl)c[n+]([O-])cc1Cl)c1ccc(OC(F)F)c(OCC2CC2)c1)c1ccc(C(=O)O)c(OCC2CC2)c1	50 pM	300 pM	
COc1ccc(NS(C)(=O)=O)cc1C(=O)O[C@@H](Cc1c(Cl)c[n+]([O-])cc1Cl)c1ccc(OC(F)F)c(OCC2CC2)c1	40 pM	890 pM	
O=C(O[C@@H](Cc1c(Cl)c[n+]([O-])cc1Cl)c1ccc(OC(F)F)c(OCC2CC2)c1)c1ccc(O)c(OCC2CC2)c1	40 pM	850 pM	
CS(=O)(=O)Nc1ccc(C(=O)O[C@@H](Cc2c(Cl)c[n+]([O-])cc2Cl)c2ccc(OC(F)F)c(OCC3CC3)c2)cc1OCc1ccccc1	560 pM	990 pM	
COc1ccc(C(=O)O[C@@H](Cc2c(Cl)c[n+]([O-])cc2Cl)c2ccc(OC(F)F)c(OCC3CC3)c2)cc1OCC1CC1	50 pM	40 pM	
CS(=O)(=O)Nc1ccc(C(=O)O[C@@H](Cc2c(Cl)c[n+]([O-])cc2Cl)c2ccc(OC(F)F)c(OCC3CC3)c2)cc1	50 pM	130 pM	
Cc1ccc(C(=O)O[C@@H](Cc2c(Cl)c[n+]([O-])cc2Cl)c2ccc(OC(F)F)c(OCC3CC3)c2)cc1	100 pM	660 pM	
CS(=O)(=O)Nc1cc(C(=O)O[C@@H](Cc2c(Cl)c[n+]([O-])cc2Cl)c2ccc(OC(F)F)c(OCC3CC3)c2)ccc1OCC1CC1	130 pM	120 pM	
